The record followed here is PubChem BioAssay.

The term viability denotes a read-out of living cells in per cent, often relative to untreated cells. The inhibition is the relative decrease from the control value, in per cent.

Activity calls are given as the source filed them. Unless noted, no stated cut-off is given here; in the data, active means inhibition above about 30%; inactive means the rest.

The nature of assay [1]: reducers of endogenous Her2 protein level, primary screen, SKBR3 breast tumor cells, AlphaScreen, ATP viability (AID 461;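 active means Her2 level under about 52% in both replicate screens, with viability over 70% of control, limit read from the data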;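 on Her2 level: lower value means less Her2 protein in the cells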;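 on viability: percent of carrier control wells set as 100% viability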). The settings on record: 18-24 h, measured here: SKBR3 viability, ATP luminescence, at 10 µM. A general note: Alpha assays give light when donor and acceptor beads are brought close together.
The target in assay [2] is Receptor tyrosine-protein kinase erbB-2 (Homo sapiens) (UniProt P04626). The description is as above. The settings on record: 18-24 h, at 10 µM, stronger effect = lower value.
Assay [3] is described as follows: SK-BR-3 cell growth inhibitors, pilot screen, 24 h, human (AID 572;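 active means viability at or below 10% of carrier control in both of two separate runs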;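 further: compound exposure lasted between 18 and 24 h rather than exactly 24 h; 100% = carrier-treated control wells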). The settings on record: SK-BR-3 viability, CellTiter-Glo luminescence, at 10 µM, stronger effect = lower value. In general terms: ATP-based viability assays read luminescence as a measure of living cells.
Assay [4] in a line: HUVEC growth inhibition – cell-based, human, primary screen (AID 575;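 active means viability at or below 30% in both replicate assays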;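 further: 100% = median of untreated cell wells with 0.1% DMSO on each plate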). The settings on record: HUVEC proliferation, CellTiter-Glo luminescence, 72 h; at 10 µM; stronger effect = lower value. Put shortly:
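material = primary HUVEC, no more than 12 passages | input = 1250 cells per well | controls = vehicle and MePR control wells | measured by = CTG luminescence | times = 72 h compound incubation | format = collagen-coated 384-well format | read-out = % viability vs DMSO wells | doses = single 10 µM dose, 0.1% DMSO, from 5x medium stock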

Assay [5] can be described thus: growth inhibitors of H69AR lung tumor, primary screen, human, duplicate replicates (AID 580;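 active means viability at or under a set limit in both replicates, limit being median viability minus 3 SD, cut at about 48% in these data, passing the limit was not always enough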;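 further: 100% = mean luminescence of untreated wells and 0% = no signal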). Particulars: H69AR lung tumor cells viability, ATP luminescence, 72 h; at 10 µM; stronger effect = lower value.
Assay [6] in a line: reversal of MRP1-mediated doxorubicin resistance, pilot screen, H69AR cells, doxorubicin co-treatment (AID 601;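 active means viability loss from added drug above about 55%, and viability with drug at most 40%, in both replicates, limit read from the data, passing the limit was not always enough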). Particulars: CellTiter-Glo, 72 h, at 10 µM; for differential viability (reversal): stronger effect = higher value.
Assay [7] in a line: 384-well plate pilot, post-Golgi transport modulator project, inhibition of yeast transport mutant growth (AID 636; in the data active means inhibition above about 31%). The settings on record: absorbance 615 nm, about 18 h, stronger effect = higher value.
Assay [8] in a line: growth suppression of yeast trafficking mutant, preliminary HTS, modulators of trafficking downstream of Golgi apparatus project, 1536-format plate, OD 615 nm (AID 637). The settings on record: yeast transport mutant growth, absorbance 615 nm, 18 h; stronger effect = higher value.
Where [9] appears, read: H69AR cells + 2 uM doxorubicin, measured here: viability with 2 uM doxorubicin, stronger effect = lower value.
The mark [10] stands for this setting: H69AR cells, compound alone cytotoxicity.

Sequence of Receptor tyrosine-protein kinase erbB-2 (Homo sapiens) (P04626 whole entry, looked up): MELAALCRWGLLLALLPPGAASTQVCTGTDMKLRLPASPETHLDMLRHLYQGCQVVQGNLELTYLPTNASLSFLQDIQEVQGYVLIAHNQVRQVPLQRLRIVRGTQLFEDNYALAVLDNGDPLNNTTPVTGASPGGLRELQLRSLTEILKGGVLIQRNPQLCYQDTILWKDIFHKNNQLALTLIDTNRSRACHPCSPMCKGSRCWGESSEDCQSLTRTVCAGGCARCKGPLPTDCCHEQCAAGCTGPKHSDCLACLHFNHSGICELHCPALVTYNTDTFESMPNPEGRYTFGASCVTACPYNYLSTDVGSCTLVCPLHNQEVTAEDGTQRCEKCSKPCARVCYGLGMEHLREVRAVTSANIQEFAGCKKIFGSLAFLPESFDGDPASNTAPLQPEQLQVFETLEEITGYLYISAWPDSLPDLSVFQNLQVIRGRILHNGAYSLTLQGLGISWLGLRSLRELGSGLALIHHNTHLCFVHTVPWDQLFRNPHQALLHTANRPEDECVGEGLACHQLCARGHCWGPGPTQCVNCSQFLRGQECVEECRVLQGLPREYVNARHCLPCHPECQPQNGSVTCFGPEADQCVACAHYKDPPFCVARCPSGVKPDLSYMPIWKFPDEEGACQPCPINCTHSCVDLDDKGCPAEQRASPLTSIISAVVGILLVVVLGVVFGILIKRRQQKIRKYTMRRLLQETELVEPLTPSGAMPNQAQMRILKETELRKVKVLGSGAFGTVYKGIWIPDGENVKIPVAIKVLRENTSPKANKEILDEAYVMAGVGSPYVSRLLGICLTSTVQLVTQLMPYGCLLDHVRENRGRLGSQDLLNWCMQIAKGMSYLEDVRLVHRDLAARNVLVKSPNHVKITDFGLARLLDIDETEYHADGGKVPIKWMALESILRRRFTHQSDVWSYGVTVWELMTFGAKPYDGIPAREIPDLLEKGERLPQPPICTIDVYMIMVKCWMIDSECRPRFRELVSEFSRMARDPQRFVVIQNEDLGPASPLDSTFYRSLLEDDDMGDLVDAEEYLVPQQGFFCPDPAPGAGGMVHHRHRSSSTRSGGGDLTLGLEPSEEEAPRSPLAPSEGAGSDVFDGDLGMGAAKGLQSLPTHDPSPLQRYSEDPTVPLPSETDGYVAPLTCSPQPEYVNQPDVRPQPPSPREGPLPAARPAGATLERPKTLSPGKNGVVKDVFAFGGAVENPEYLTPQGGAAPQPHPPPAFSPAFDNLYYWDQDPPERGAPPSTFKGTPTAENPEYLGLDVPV

With `CC(NC(=O)CSc1n[nH]c(=O)n1C1CC1)C12CC3CC(CC(C3)C1)C2` (stereo not given), the viability in assay [1] was 91.5%; in assay [3], 91.5% (inactive); in assay [4], 91.6% (inactive); in assay [5], 99.8% (inactive); in assay [6] (setting [9]) it was 93.6%; in assay [6] (setting [10]) it was 99.8%. Also, in assay [2], the Her2 level is 106% (inactive). In assay [6] (H69AR cells + 2 uM doxorubicin), the differential viability (reversal) was 6.17% (inactive). For the same compound, the inhibition was -4% (inactive) in assay [7] and -5.41% (inactive) in assay [8].

Consider `CCOc1ccc(CN2CCN(c3cc(C)nc4c5c(C)cc(C)nc5nn34)CC2)cc1`, for which the viability was 80% in assay [1]; 80% (inactive) in assay [3]; 94.2% (inactive) in assay [4]; 88.8% (inactive) in assay [5]; 92% in assay [6] (setting [9]); 88.8% in assay [6] (setting [10]). Besides, the Her2 level in assay [2] is 83.5% (inactive). Besides, the differential viability (reversal) in assay [6] (H69AR cells + 2 uM doxorubicin) is -3.18% (inactive). Also, the inhibition in assay [7] was -2.5% (inactive); in assay [8] it was -4.36% (inactive).

As to `COc1cc(CC(=O)Nc2ncc(C)s2)cc(OC)c1OC`, the viability in assay [1] was 109%; in assay [3], 109% (inactive); in assay [4], 90.8% (inactive); in assay [5], 91.5% (inactive); in assay [6] (setting [9]), 88.8%; in assay [6] (setting [10]), 91.5%. Besides, the Her2 level in assay [2] is 96% (inactive). In addition, the differential viability (reversal) in assay [6] (H69AR cells + 2 uM doxorubicin) is 2.69% (inactive). The values for the inhibition in assay [7] and in assay [8] were -3.2% (inactive) and 5.74% (inactive), respectively.

Consider `Cc1ccc(N2CC(C(=O)N3CCN(C(=O)c4ccco4)CC3)CC2=O)cc1` (stereo not given), for which the viability in assay [1] was 96.5%; in assay [3], 96.5% (inactive); in assay [4] it was 104% (inactive); in assay [5], 96.1% (inactive); in assay [6] (setting [9]) it was 98.1%; in assay [6] (setting [10]), 96.1%. In addition, the Her2 level in assay [2] is 91% (inactive). For the same compound, in assay [6] (H69AR cells + 2 uM doxorubicin), the differential viability (reversal) is -1.97% (inactive). In addition, the inhibition in assay [7] was 0.39% (inactive); in assay [8], -1.29% (inactive).

As to `COc1ccc(CNc2nc(SCC(=O)NCc3ccco3)nc3ccccc23)cc1`, the viability was 80% in assay [1]; 80% (inactive) in assay [3]; 84.6% (inactive) in assay [4]; 94.4% (inactive) in assay [5]; 76.7% in assay [6] (setting [9]); 94.4% in assay [6] (setting [10]). In assay [2], the Her2 level was 90.5% (inactive). Further, the differential viability (reversal) in assay [6] (H69AR cells + 2 uM doxorubicin) was 17.6% (inactive). Also, the inhibition was -3.6% (inactive) in assay [7] and -4.26% (inactive) in assay [8].

With `CCc1ccc(N2CC(C(=O)OCC(=O)Nc3cc(C)on3)CC2=O)cc1` (stereo not given), the viability in assay [1] was 94%; in assay [3], 94% (inactive); in assay [4], 107% (inactive); in assay [5] it was 110% (inactive); in assay [6] (setting [9]), 99.2%; in assay [6] (setting [10]) it was 110%. In addition, the Her2 level in assay [2] is 92% (inactive). Also, in assay [6] (H69AR cells + 2 uM doxorubicin), the differential viability (reversal) was 11.1% (inactive). The results for the inhibition in assay [7] and in assay [8] were 0.9% (inactive) and -3.83% (inactive), respectively.

As to `Cc1cc(C(=O)NCCCc2ccccc2)no1`, the viability was 100% in assay [1]; 100% (inactive) in assay [3]; 91.4% (inactive) in assay [4]; 107% (inactive) in assay [5]; 88.7% in assay [6] (setting [9]); 107% in assay [6] (setting [10]). Besides, the Her2 level in assay [2] is 86% (inactive). Also, the differential viability (reversal) in assay [6] (H69AR cells + 2 uM doxorubicin) was 18.6% (inactive). Also, the inhibition was -5% (inactive) in assay [7] and -2.83% (inactive) in assay [8].

Consider `O=C(C1CCN(S(=O)(=O)N2CCC3(CC2)OCCO3)CC1)N1CCOCC1`, for which the viability is 98% in assay [1]; 98% (inactive) in assay [3]; 99.4% (inactive) in assay [4]; 94.1% (inactive) in assay [5]; 90.3% in assay [6] (setting [9]); 94.1% in assay [6] (setting [10]). Further, the Her2 level in assay [2] is 114% (inactive). In addition, in assay [6] (H69AR cells + 2 uM doxorubicin), the differential viability (reversal) is 3.86% (inactive). The inhibition in assay [7] was 0.92% (inactive); in assay [8], 7.38% (inactive).

Take `COC(=O)CCC(=O)Nc1cccc(Cl)c1`: the viability in assay [1] was 118%; in assay [3], 118% (inactive); in assay [4], 90.1% (inactive); in assay [5], 85.4% (inactive); in assay [6] (setting [9]), 91.1%; in assay [6] (setting [10]) it was 85.4%. The Her2 level in assay [2] is 87% (inactive). Besides, in assay [6] (H69AR cells + 2 uM doxorubicin), the differential viability (reversal) is -5.69% (inactive). In addition, the inhibition in assay [7] was -0.65% (inactive); in assay [8], -2.54% (inactive).

As for `CCCCNC(=O)c1c(C)cc(=O)oc1C`, the viability in assay [1] is 102%; in assay [3], 102% (inactive); in assay [4] it was 98.6% (inactive); in assay [5] it was 107% (inactive); in assay [6] (setting [9]), 92%; in assay [6] (setting [10]) it was 107%. Moreover, in assay [2], the Her2 level was 90.5% (inactive). Also, the differential viability (reversal) in assay [6] (H69AR cells + 2 uM doxorubicin) was 14.8% (inactive). The inhibition in assay [7] was -4.53% (inactive); in assay [8], -1.45% (inactive).

Regarding `CCN(CC)C(=O)c1sc(NC(=O)c2ccco2)c(C#N)c1C`, the viability is 99.5% in assay [1]; 99.5% (inactive) in assay [3]; 88% (inactive) in assay [4]; 79.3% (inactive) in assay [5]; 86.6% in assay [6] (setting [9]); 79.3% in assay [6] (setting [10]). In assay [2], the Her2 level is 103% (inactive). Also, in assay [6] (H69AR cells + 2 uM doxorubicin), the differential viability (reversal) is -7.3% (inactive). Moreover, the inhibition is -4.74% (inactive) in assay [7] and -7.26% (inactive) in assay [8].

In the case of `COc1ccc2c(c1)n([O-])c1c([n+]2=O)CCC1`, the viability in assay [1] was 110%; in assay [3] it was 110% (inactive); in assay [4] it was 109% (inactive); in assay [5], 100% (inactive); in assay [6] (setting [9]) it was 106%; in assay [6] (setting [10]) it was 100%. Moreover, the Her2 level in assay [2] was 91.5% (inactive). The differential viability (reversal) in assay [6] (H69AR cells + 2 uM doxorubicin) is -6% (inactive). Moreover, the inhibition was -1.18% (inactive) in assay [7] and -4.55% (inactive) in assay [8].

`Cc1ccc(S(=O)(=O)N2C(=O)CCC2C(=O)Nc2ccc3c(c2)OCCO3)cc1` (stereo not given): the viability is 109% in assay [1]; 109% (inactive) in assay [3]; 93.6% (inactive) in assay [4]; 89.7% (inactive) in assay [5]; 93.8% in assay [6] (setting [9]); 89.7% in assay [6] (setting [10]). For the same compound, the Her2 level in assay [2] was 96.5% (inactive). Besides, the differential viability (reversal) in assay [6] (H69AR cells + 2 uM doxorubicin) was -4.12% (inactive). The inhibition in assay [7] is -1.69% (inactive); in assay [8] it was -1.67% (inactive).

On to `Cc1cc(C)n(CC2CC(=O)N(c3ccc(Cl)c(Cl)c3)C2=O)n1` (stereo not given), for which the viability in assay [1] was 112%; in assay [3] it was 112% (inactive); in assay [4], 89.9% (inactive); in assay [5], 104% (inactive); in assay [6] (setting [9]), 93.4%; in assay [6] (setting [10]), 104%. Moreover, in assay [2], the Her2 level is 96.5% (inactive). The differential viability (reversal) in assay [6] (H69AR cells + 2 uM doxorubicin) is 10.4% (inactive). The inhibition was -4.79% (inactive) in assay [7] and -9.05% (inactive) in assay [8].
